{
  "source": "ChEMBL document CHEMBL1255304",
  "about": "“In vitro phenotypic susceptibility of human immunodeficiency virus type 2 clinical isolates to protease inhibitors” (Antimicrob Agents Chemother, 2008)",
  "key": {"[1]": {"system": "Human immunodeficiency virus 2", "assay": "Antiviral activity against HIV 2 subtype B clinical isolate expressing 14Y-19P-61N-64V-71I-90M-95I protease gene sequence from HIV2 infected patient plasma and PBMC obtained at T2 during compound treatment measured after 3 months", "format": "functional, organism-based", "details": "Human immunodeficiency virus 2, subtype B\\r\\n", "summary_of_the_method": "(§1)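 Virus isolated by PBMC coculture from patient samples taken before (T0) or during (T1, T2) protease inhibitor exposure, with protease genes sequenced from plasma and PBMC isolates. Susceptibility was tested in the ANRS PBMC assay, and the 50% inhibitory concentration (IC50) was reported.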"}, "[2]": {"system": "Human immunodeficiency virus 2", "assay": "Antiviral activity against HIV 2 subtype H expressing 10I-34E-40P-41Y-60H-63N-70T-73G-82F-89L-92E protease gene sequence from HIV2 infected patient plasma and PBMC obtained at T1 during compound treatment measured after 13 months", "format": "functional, organism-based", "details": "Human immunodeficiency virus 2, subtype H", "summary_of_the_method": "as §1"}, "[3]": {"system": "Human immunodeficiency virus 2", "assay": "Antiviral activity against HIV 2 subtype H expressing 10I-40P-41Y-60H-63N-70T-73G-89L-92E protease gene sequence from HIV2 infected patient plasma and PBMC obtained before compound treatment measured after 13 months", "format": "functional, organism-based", "details": "Human immunodeficiency virus 2, subtype H", "summary_of_the_method": "as §1"}, "[4]": {"assay": "(§2) Antiviral activity against Human immunodeficiency virus type 1 (BRU ISOLATE) after […]", "format": "functional", "details": "Human immunodeficiency virus 1"}, "[5]": {"system": "Human immunodeficiency virus type 1 (BRU ISOLATE)", "assay": "as §2", "format": "functional"}, "[6]": {"system": "Human immunodeficiency virus 2", "assay": "Antiviral activity against HIV 2 subtype A clinical isolate expressing 14H-17D-43T-68N/D protease gene sequence from HIV2 infected patient plasma and PBMC obtained before compound treatment measured after 13 months", "format": "functional, organism-based", "details": "Human immunodeficiency virus 2, subtype A", "summary_of_the_method": "as §1"}, "[7]": {"system": "Human immunodeficiency virus 2", "assay": "Antiviral activity against HIV 2 subtype A clinical isolate expressing 14H-40D-70K-72R/K-91T/S protease gene sequence from HIV2 infected patient plasma and PBMC obtained before compound treatment measured after 13 months", "format": "functional, organism-based", "details": "Human immunodeficiency virus 2, subtype A", "summary_of_the_method": "as §1"}, "[8]": {"system": "Human immunodeficiency virus 2", "assay": "Antiviral activity against HIV 2 subtype B clinical isolate expressing 14Y-19P-33I-61N-71I-75M-84V-90M protease gene sequence from HIV2 infected patient plasma and PBMC obtained at T1 during compound treatment measured after 13 months", "format": "functional, organism-based", "details": "Human immunodeficiency virus 2, subtype B\\r\\n", "summary_of_the_method": "as §1"}, "[9]": {"system": "Human immunodeficiency virus 2", "assay": "Antiviral activity against HIV 2 subtype B clinical isolate expressing 12T-14Y-19P-40N-41D-61N-62I-96S-99L protease gene sequence from HIV2 infected patient plasma and PBMC obtained before compound treatment measured after 13 months", "format": "functional, organism-based", "details": "Human immunodeficiency virus 2, subtype B\\r\\n", "summary_of_the_method": "as §1"}, "[10]": {"system": "Human immunodeficiency virus 2", "assay": "Antiviral activity against HIV 2 subtype A clinical isolate expressing 10V/I-40D-43I-56V-70K-82F-84V-89V-90M protease gene sequence from HIV2 infected patient plasma and PBMC obtained at T2 during compound treatment measured after 3 months", "format": "functional, organism-based", "details": "Human immunodeficiency virus 2, subtype A", "summary_of_the_method": "as §1"}, "[11]": {"system": "Human immunodeficiency virus 2", "assay": "Antiviral activity against HIV 2 subtype A clinical isolate expressing 14H-60K/N-65E protease gene sequence from HIV2 infected patient plasma and PBMC obtained before compound treatment measured after 13 months", "format": "functional, organism-based", "details": "Human immunodeficiency virus 2, subtype A", "summary_of_the_method": "as §1"}, "[12]": {"system": "Human immunodeficiency virus 2", "assay": "Antiviral activity against HIV 2 subtype A clinical isolate expressing 10I-17D-40D-43I-46V-66V/A-70R/K protease gene sequence from HIV2 infected patient plasma and PBMC obtained before compound treatment measured after 13 months", "format": "functional, organism-based", "details": "Human immunodeficiency virus 2, subtype A", "summary_of_the_method": "as §1"}, "[13]": {"system": "Human immunodeficiency virus 2", "assay": "Antiviral activity against HIV 2 subtype A clinical isolate expressing 10I-40D-43I-70K-82F-84V-85L-89V-90M-91T/L-98N/K protease gene sequence from HIV2 infected patient plasma and PBMC obtained at T1 during compound treatment measured after 13 months", "format": "functional, organism-based", "details": "Human immunodeficiency virus 2, subtype A", "summary_of_the_method": "as §1"}, "[14]": {"system": "Human immunodeficiency virus 2", "assay": "Antiviral activity against HIV 2 subtype A clinical isolate expressing 10I-17D-40D-43I-45K/R-46V-54M-64I/V-69K/R-71V/I-90M protease gene sequence from HIV2 infected patient plasma and PBMC obtained at T1 during compound treatment measured after 13 months", "format": "functional, organism-based", "details": "Human immunodeficiency virus 2, subtype A", "summary_of_the_method": "as §1"}, "[15]": {"system": "Human immunodeficiency virus 2", "assay": "Antiviral activity against HIV 2 subtype A clinical isolate expressing 5L/F-14Y/H-17G/D-43T-54I/M-62V/A-70R/K-71I protease gene sequence from HIV2 infected patient plasma and PBMC obtained at T1 during compound treatment measured after 13 months", "format": "functional, organism-based", "details": "Human immunodeficiency virus 2, subtype A", "summary_of_the_method": "as §1"}, "[16]": {"system": "Human immunodeficiency virus 2", "assay": "Antiviral activity against HIV 2 subtype A clinical isolate expressing 54M-65E-71I-74N-90M protease gene sequence from HIV2 infected patient plasma and PBMC obtained at T1 during compound treatment measured after 13 months", "format": "functional, organism-based", "details": "Human immunodeficiency virus 2, subtype A", "summary_of_the_method": "as §1"}, "[17]": {"system": "Human immunodeficiency virus 2", "assay": "Antiviral activity against HIV 2 subtype B clinical isolate expressing 12Q-14R-17G/D-19P-61N-62I-92A protease gene sequence from HIV2 infected patient plasma and PBMC obtained before compound treatment measured after 13 months", "format": "functional, organism-based", "details": "Human immunodeficiency virus 2, subtype B\\r\\n", "summary_of_the_method": "as §1"}, "[18]": {"system": "Human immunodeficiency virus 2", "assay": "Antiviral activity against HIV 2 subtype B clinical isolate expressing 14Y-61N-99L protease gene sequence from HIV2 infected patient plasma and PBMC obtained before compound treatment measured after 13 months", "format": "functional, organism-based", "details": "Human immunodeficiency virus 2, subtype B\\r\\n", "summary_of_the_method": "as §1"}, "[19]": {"system": "Human immunodeficiency virus 2", "assay": "Antiviral activity against Human immunodeficiency virus type 2 (ISOLATE ROD) after 13 months", "format": "functional, organism-based", "details": "Human immunodeficiency virus 2, ISOLATE ROD", "summary_of_the_method": "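Reference strain ROD was tested in the ANRS PBMC assay alongside the clinical isolates, and the 50% inhibitory concentration (IC50) was reported.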"}},
  "data": [
    {"smiles": "CC(C)CN(C[C@@H](O)[C@H](Cc1ccccc1)NC(=O)O[C@H]1CCOC1)S(=O)(=O)c1ccc(N)cc1", "note": "[AMPRENAVIR]", "values": [
      {"measurement": "IC50", "setting": "[1]", "result": 17, "unit": "µM"},
      {"measurement": "IC90", "setting": "[1]", "result": 140, "unit": "µM"},
      {"measurement": "IC50", "setting": "[2]", "result": 10, "unit": "µM"},
      {"measurement": "IC90", "setting": "[2]", "result": 82, "unit": "µM"},
      {"measurement": "IC50", "setting": "[3]", "result": 0.9, "unit": "µM"},
      {"measurement": "IC90", "setting": "[3]", "result": 2.7, "unit": "µM"},
      {"measurement": "IC50", "setting": "[4]", "result": 0.02, "unit": "µM"},
      {"measurement": "IC90", "setting": "[5]", "result": 0.2, "unit": "µM"},
      {"measurement": "IC50", "setting": "[6]", "result": 0.6, "unit": "µM"},
      {"measurement": "IC90", "setting": "[6]", "result": 3.8, "unit": "µM"},
      {"measurement": "IC50", "setting": "[7]", "result": 0.3, "unit": "µM"},
      {"measurement": "IC90", "setting": "[7]", "result": 1.6, "unit": "µM"},
      {"measurement": "IC50", "setting": "[8]", "result": 14, "unit": "µM"},
      {"measurement": "IC90", "setting": "[8]", "result": 110, "unit": "µM"},
      {"measurement": "IC50", "setting": "[9]", "result": 0.4, "unit": "µM"},
      {"measurement": "IC90", "setting": "[9]", "result": 2.4, "unit": "µM"},
      {"measurement": "IC50", "setting": "[10]", "result": 12, "unit": "µM"},
      {"measurement": "IC90", "setting": "[10]", "result": 95, "unit": "µM"},
      {"measurement": "IC50", "setting": "[11]", "result": 0.9, "unit": "µM"},
      {"measurement": "IC90", "setting": "[11]", "result": 6.8, "unit": "µM"},
      {"measurement": "IC50", "setting": "[12]", "result": 0.4, "unit": "µM"},
      {"measurement": "IC90", "setting": "[12]", "result": 3.5, "unit": "µM"},
      {"measurement": "IC50", "setting": "[13]", "result": 12, "unit": "µM"},
      {"measurement": "IC90", "setting": "[13]", "result": 96, "unit": "µM"},
      {"measurement": "IC50", "setting": "[14]", "result": 9.5, "unit": "µM"},
      {"measurement": "IC90", "setting": "[14]", "result": 31, "unit": "µM"},
      {"measurement": "IC50", "setting": "[15]", "result": 4.4, "unit": "µM"},
      {"measurement": "IC90", "setting": "[15]", "result": 13, "unit": "µM"},
      {"measurement": "IC50", "setting": "[16]", "result": 4, "unit": "µM"},
      {"measurement": "IC90", "setting": "[16]", "result": 60, "unit": "µM"},
      {"measurement": "IC50", "setting": "[17]", "result": 0.4, "unit": "µM"},
      {"measurement": "IC90", "setting": "[17]", "result": 2.8, "unit": "µM"},
      {"measurement": "IC50", "setting": "[18]", "result": 0.6, "unit": "µM"},
      {"measurement": "IC90", "setting": "[18]", "result": 4.6, "unit": "µM"},
      {"measurement": "IC50", "setting": "[19]", "result": 0.6, "unit": "µM"},
      {"measurement": "IC90", "setting": "[19]", "result": 4.6, "unit": "µM"}
    ]}
  ]
}
